Compounds with a hit are over-represented: about 2.5% of the library has one in this group of screens.
MEKK2 WT-MEK5 – raises or lowers MEK5 binding to wildtype human MEKK2 PB1 domain. Q9Y2U5. bead flow cytometry, Alexa488-MEK5 binding to MEKK2 WT; actives lie on both sides. binding response (% of control), % at 10 µM. actives 1.1% (n = 290,000). AID 1531; in the data active = binding response below about 67% or above about 130%
MEKK2 mut-MEK5 – signal of MEK5 binding to mutant human MEKK2 PB1 domain. bead flow cytometry, Alexa488-MEK5 binding to MEKK2 mutant. percent response, % at 10 µM. actives 0.35% (n = 290,000); in the data active = percent response above about 24%, passing the limit was not always enough
MEKK3 PB1 HTS – modulators (inhibitors or enhancers) of MEK5 binding to human MEKK3 PB1 domain. Q99759. bead-based flow cytometry, Alexa488-MEK5 binding to MEKK3; actives lie on both sides; 0 = blocked by unlabeled MEK5, 100 = vehicle. binding response (% of control), % at 10 µM. actives 1.4% (n = 290,000). AID 1529;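 active = binding response more than 3 SD above or below the average of its plate-row segment, actives on both sides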;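 also: Alexa488 bead fluorescence after subtracting the streptavidin-only scavenger bead signal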
ABCB1 block – blocks JC-1 efflux by human ABCB1 transporter. inhibition, % at 6.6 µM. P08183. CCRF-Adr cells, flow cytometry. actives 0.067% (n = 190,000); in the data active = inhibition above about 40%;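 also: higher value means more JC-1 retained so stronger ABCB1 efflux block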
Efflux pump inh – blocks antifungal efflux pumps in multiplex yeast assay. inhibition, % at 10 µM. S. cerevisiae Candida pump triplex, Nile Red efflux. actives 0.44% (n = 330,000). AID 485275;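 active = plate passing quality check with inhibition over a set limit, or well fluorescence over plate mean plus 4 SD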;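 also: Nile Red retained in pooled yeast measured as flow cytometry median fluorescence; higher means more Nile Red kept so more efflux inhibition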
ABCG2 inh – blocks JC-1 efflux by human ABCG2 transporter; AID 1325; inhibition, % at 6.6 µM; actives 0.1% (n = 190,000); IgMXP3 cells, flow cytometry; Q9UNQ0;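 active = inhibition above 80%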
Target sequence (Q9UNQ0 whole entry, looked up): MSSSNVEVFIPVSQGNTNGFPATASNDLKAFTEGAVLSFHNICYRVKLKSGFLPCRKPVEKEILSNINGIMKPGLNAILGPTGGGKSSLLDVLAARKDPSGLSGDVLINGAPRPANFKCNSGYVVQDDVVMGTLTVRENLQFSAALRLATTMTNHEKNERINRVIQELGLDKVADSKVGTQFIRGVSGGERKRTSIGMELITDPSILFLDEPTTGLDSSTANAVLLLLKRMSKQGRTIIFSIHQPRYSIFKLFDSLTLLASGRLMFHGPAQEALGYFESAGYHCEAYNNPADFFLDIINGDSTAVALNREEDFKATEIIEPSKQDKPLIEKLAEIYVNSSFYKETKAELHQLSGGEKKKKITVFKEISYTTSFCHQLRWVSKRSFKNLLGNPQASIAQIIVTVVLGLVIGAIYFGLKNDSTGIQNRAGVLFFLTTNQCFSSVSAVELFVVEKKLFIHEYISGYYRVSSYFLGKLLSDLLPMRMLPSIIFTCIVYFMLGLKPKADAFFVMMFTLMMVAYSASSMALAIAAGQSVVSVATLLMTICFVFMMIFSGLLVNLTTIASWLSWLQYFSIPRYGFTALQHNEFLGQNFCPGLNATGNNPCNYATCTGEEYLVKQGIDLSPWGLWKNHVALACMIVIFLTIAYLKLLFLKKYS
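test system = two drug-resistant human cell lines, ABCG2 and ABCB1 | amount = 3 million cells/mL final, two lines in 1:1 ratio | reagent = JC-1 transporter substrate | doses = one concentration, 6.6 µM final | incubation = 10 min at 25 °C | signal = flow cytometric JC-1 green MFI at 530 nm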
Cmpd fluor yeast – flagged as fluorescent in efflux inhibitor counter-screen | AID 588517 | actives 4% (n = 1,700) | shares compounds with Efflux pump inh | S. cerevisiae AD/pABC3, compound fluorescence, flow cytometry | fluorescence ratio to DMSO, % at 10 µM;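 active = fluorescence ratio to DMSO above its plate's cutoff, the plate mean ratio plus 5 SD, cut at about 210% in these data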;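 also: unstained yeast with no Nile Red so the signal is compound autofluorescence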
Mdr1 pump inh – inhibitors of Candida albicans Mdr1 efflux pump. actives 1% (n = 1,700). shares compounds with Efflux pump inh. AID 588518. S. cerevisiae AD/CaMDR1, Nile Red efflux, flow cytometry. inhibition, % at 10 µM; in the data active = inhibition above about 26%;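 also: higher means more Nile Red retained so more efflux inhibition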
Cdr2 pump inh – Candida Cdr2 efflux pump inhibition. shares compounds with Efflux pump inh. S. cerevisiae AD/CaCDR2, Nile Red retention, flow cytometry. actives 4% (n = 1,700). AID 588520. Nile Red retention ratio vs DMSO, % at 10 µM; in the data active = Nile Red retention ratio vs DMSO above about 190%;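 also: higher ratio means more blocking of Cdr2 efflux of the dye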
CaCdr1 efflux inh – inhibitors of Candida albicans Cdr1 efflux pump; shares compounds with Efflux pump inh; S. cerevisiae AD/CaCDR1, Nile Red efflux, flow cytometry; inhibition, % at 10 µM; actives 1% (n = 1,700); AID 588522;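 active = inhibition above the screen-wide mean plus twice its standard deviation, cut at about 32% in these data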
Hits are given with their value; 0 = inactive; - = not tested or not shown; + = active, no number.

SMILES | MEKK2 WT-MEK5 | MEKK2 mut-MEK5 | MEKK3 PB1 HTS | ABCB1 block | Efflux pump inh | ABCG2 inh | Cmpd fluor yeast | Mdr1 pump inh | Cdr2 pump inh | CaCdr1 efflux inh
CC1(C)Cc2c(cnn2-c2ccc(F)cc2)C(NC(=O)c2cnccn2)C1 (centres undefined) | 0 | 0 | 0 | - | 6.2 | - | 0 | 0 | 0 | 0
COc1cc(/C=C/C(=O)Nc2ccc(C(C)=O)cc2)cc(OC)c1OC | 0 | 0 | 0 | 0 | 0 | 0 | - | - | - | -
OCCN=C1CCCc2c1[nH]c1ccc(Cl)cc21 | 0 | 0 | 0 | - | 0.6 | - | 0 | 0 | 0 | 0
COc1ccc([C@H]2CC(=O)C=C(c3cc4ccccc4c4ccccc34)C2)cc1 | - | - | - | - | 0 | - | - | - | - | -
CCSc1cc(N2CCOCC2)nc(-c2ccccc2)n1 | 0 | 0 | 0 | 0 | 0 | 0 | 0 | 0 | 0 | 0
N#C/C(=C/c1ccncc1)c1nc2ccccc2s1 | 0 | 0 | 0 | 0 | 0 | 0 | 0 | 0 | 0 | 0
O=S1(=O)CCOCCCN1Cc1ccccc1Br | 0 | 0 | 0 | - | 0 | - | - | - | - | -
O=C(NNC(=O)c1cccs1)c1ccc(S(=O)(=O)N2CCCCC2)cc1 | 0 | 0 | 0 | 0 | 11 | 0 | 0 | 0 | 0 | 0
CCn1cc(CNC(=O)c2cccc([N+](=O)[O-])c2)c(C)n1 | 0 | 0 | 0 | 0 | 11 | 0 | 0 | 0 | 0 | 0
COC(=O)c1ccc(COC(=O)CNC(=O)CNC(=O)c2ccc(OC)cc2)cc1 | - | - | - | - | 0 | - | - | - | - | -
COc1ccc(-c2nc3ccccc3c(=O)n2CC(C)C)cc1 | 0 | 0 | 0 | - | 0 | - | - | - | - | -
O=C(CN(c1ccc(Cl)c(C(F)(F)F)c1)S(=O)(=O)c1ccccc1)N1CCOCC1 | 0 | 0 | 0 | 0 | 0.7 | 0 | 0 | 0 | 0 | 0
CC(C)OP(=O)(OC(C)C)C(O)c1ccc2c(c1)OCO2 (centres undefined) | 0 | 0 | 0 | 0 | 0 | 0 | - | - | - | -
CC1CN(C(=O)CCNS(=O)(=O)c2ccc(Br)cc2)CC(C)O1 (centres undefined) | - | - | - | - | 0 | - | - | - | - | -
Cc1ccc(Nc2nc(Cl)nc(NC(C)(C)C)n2)cc1 | 0 | 0 | 0 | - | 1.1 | - | 0 | 0 | 0 | 0
COc1ccc(OC)c2c1C(=O)C(Cl)=C(Cl)C2=O | 0 | 0 | 0 | - | 1.5 | - | 0 | 0 | 245.8 | 0
O=C1C(Cc2cccc([N+](=O)[O-])c2)SC(=Nc2ccccc2)N1c1ccccc1 (centres undefined) | 0 | 0 | 0 | 0 | 13 | 0 | 0 | 0 | 0 | 0
CCOC(=O)N1CCC(NC(=O)CN2C(=O)CCSc3ccccc32)CC1 | 0 | 0 | 0 | 0 | 0 | 0 | 0 | 0 | 0 | 0
CCc1c(C)nc2c(OC)cccc2c1SCCC(=O)O | 0 | 0 | 0 | 0 | 10 | 0 | 0 | 0 | 0 | 0
CC(=O)Nc1ccccc1OCC(=O)NC(C)c1ccccc1 (centres undefined) | 0 | 0 | 0 | 0 | 0 | 0 | - | - | - | -
Cc1ccc(N(C(=O)c2cc3ccccc3oc2=O)C2C=CS(=O)(=O)C2)cc1 (centres undefined) | 0 | 0 | 0 | 0 | 0 | 0 | - | - | - | -
O=C(Nc1ccnc(-c2cccnc2)n1)c1cccc(Cl)c1Cl | 0 | 0 | 0 | 0 | 1.0 | 0 | 0 | 0 | 0 | 0
CSc1ccc(CN(C)CC(=O)Nc2cccc(Br)c2)cc1 | 0 | 0 | 0 | 0 | 9.7 | 0 | 0 | 0 | 0 | 0
Cc1cc(Nc2cc(Cl)cc(Cl)c2)nc(N)n1 | 0 | 0 | 0 | - | 0 | - | - | - | - | -
COC(=O)c1ccc(S(=O)(=O)NCc2ccc(OC)cc2)n1C | 0 | 0 | 0 | - | 2.5 | - | 0 | 0 | 0 | 0
Cc1ccc(C(C)NC(=O)c2c(-c3ccccc3)noc2C)cc1C (centres undefined) | 0 | 0 | 0 | - | 5.7 | - | 0 | 0 | 0 | 0
COc1ccccc1CN(Cc1cc2cc3c(cc2[nH]c1=O)OCCO3)Cc1nnnn1Cc1ccco1 | 0 | 0 | 0 | 0 | 1.4 | 0 | 0 | 0 | 0 | 0
Cc1nc2sc3c(c2c2nnc(SCC(=O)NCc4ccco4)n12)CCCC3 | 0 | 0 | 0 | 0 | 0.8 | 0 | 0 | 0 | 0 | 0
CCc1cccc(C)c1NC(=O)c1ccc(CN2CCc3ccccc3C2)cc1 | 0 | 0 | 0 | 0 | 21.8 | 0 | 0 | 0 | 0 | 0
Cc1ccc2c(c1)CCCN2C(=O)C1CCCO1 (centres undefined) | 0 | 0 | 0 | 0 | 14 | 0 | 0 | 0 | 0 | 0

Screens (PubChem)
